In ChEMBL document CHEMBL1144051, “Structural considerations of NK109, an antitumor benzo[c]phenanthridine alkaloid” (J Nat Prod, 1999):
≈ marks a conversion by molar mass, not a printed value.

Experiments:
HeLa = experiment: Growth inhibition of human HeLa S3 cells after 72 hrs; assay type: functional, cell-based
Procedure, shortened: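 HeLa S3 in Eagle's MEM with 10% calf serum and 60 µg/mL kanamycin, 37 °C, 5% CO2; seeded, grown 24 h, then exposed 72 h to compound diluted in 5% glucose at 0.01–10 µg/mL. Nuclei stained with methylene blue, cell number read at 660 nm; IC50 from growth rate relative to control.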

[1] = Dissociation constant, pKa of the compound; assay type: physicochemical
P388 [2] = experiment: Antitumor activity against mouse P388 cells xenografted CDF1 mouse at 50 mg/kg, iv administered on day 1 after 30 days relative to control; assay type: functional
Procedure, shortened: (§1)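 Female CDF1 mice, 6 weeks old, five per group, inoculated iv with P-388 leukemia cells (1 × 10^5 cells/body) on day 0; cells maintained by ip passage in DBA/2 mice. Single tail-vein injection on day 1 (0.1 mL per 10 g), vehicle 5% glucose or EtOH–Cremophore (1:1) diluted in 5% glucose. Followed 30 days; T/C (%) from median survival time, treated versus control.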

Mus musculus [3] = experiment: Toxicity against mouse P388 cells xenografted CDF1 mouse assessed as survival time at 50 mg/kg, iv; assay type: organism-based; set-up: dose 50 mg/kg, route intravenous; conditions: in vivo; procedure, shortened: as §1
Mus musculus [4] = experiment: Toxicity against mouse P388 cells xenografted CDF1 mouse assessed as survival time at 75 mg/kg, iv; assay type: organism-based; set-up: dose 75 mg/kg, route intravenous; conditions: in vivo; procedure, shortened: as §1
Mus musculus [5] = experiment: Toxicity against mouse P388 cells xenografted CDF1 mouse assessed as survival time at 150 mg/kg, iv; assay type: organism-based; set-up: dose 150 mg/kg, route intravenous; conditions: in vivo; procedure, shortened: as §1
Mus musculus [6] = experiment: Toxicity in mouse P388 cells xenografted CDF1 mouse assessed as decrease in body weight at 150 mg/kg, iv administered on day 1 after 30 days; assay type: organism-based; set-up: dose 150 mg/kg, route intravenous; conditions: in vivo, 720 h
Procedure, shortened: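 Female CDF1 mice, 6 weeks old, five per group, given P-388 cells iv (1 × 10^5 cells/body) on day 0, then a single tail-vein dose on day 1 in 5% glucose or EtOH–Cremophore (1:1) diluted in 5% glucose. Body weight tracked against untreated controls, reported as mean with s.e.mean.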

P388 [7] = experiment: Antitumor activity against mouse P388 cells xenografted CDF1 mouse at 150 mg/kg, iv administered on day 1 after 30 days relative to control; assay type: functional; procedure, shortened: as §1
P388 [8] = experiment: Antitumor activity against mouse P388 cells xenografted CDF1 mouse at 75 mg/kg, iv administered on day 1 after 30 days relative to control; assay type: functional; procedure, shortened: as §1
P388 [9] = experiment: Antitumor activity against mouse P388 cells xenografted CDF1 mouse at 6.25 mg/kg, iv administered on day 1 after 30 days relative to control; assay type: functional; procedure, shortened: as §1
Mus musculus [10] = experiment: Toxicity against mouse P388 cells xenografted CDF1 mouse assessed as survival time at 6.25 mg/kg, iv; assay type: organism-based; set-up: dose 6.25 mg/kg, route intravenous; conditions: in vivo; procedure, shortened: as §1
P388 [11] = experiment: Antitumor activity against mouse P388 cells xenografted CDF1 mouse at 25 mg/kg, iv administered on day 1 after 30 days relative to control; assay type: functional; procedure, shortened: as §1
P388 [12] = experiment: Antitumor activity against mouse P388 cells xenografted CDF1 mouse at 12.5 mg/kg, iv administered on day 1 after 30 days relative to control; assay type: functional; procedure, shortened: as §1
Mus musculus [13] = experiment: Toxicity against mouse P388 cells xenografted CDF1 mouse assessed as survival time at 12.5 mg/kg, iv; assay type: organism-based; set-up: dose 12.5 mg/kg, route intravenous; conditions: in vivo; procedure, shortened: as §1
Mus musculus [14] = experiment: Toxicity against mouse P388 cells xenografted CDF1 mouse assessed as survival time at 25 mg/kg, iv; assay type: organism-based; set-up: dose 25 mg/kg, route intravenous; conditions: in vivo; procedure, shortened: as §1

Work on `COc1ccc2c(c1O)CN(C)c1c-2ccc2cc3c(cc12)OCO3` yielded an IC50 (HeLa) of 16.2 µg/mL (≈ 48.3 µM).

Compound `COc1ccc2c(c[n+](C)c3c4cc5c(cc4ccc23)OCO5)c1O.O.O.O=S(=O)([O-])O` has a pKa [1] of 5.3, a T/C (P388 [2]) of 147% and an MSD (Mus musculus [3]) of 13.2 days. The IC50 (HeLa) was 0.08 µg/mL, the MSD (Mus musculus [4]) was 14.3 days and the MSD (Mus musculus [5]) was 23.5 days. The Activity (Mus musculus [6]) was “Toxic”, the T/C (P388 [7]) was 261% and the T/C (P388 [8]) was 159%.

Work on `COc1ccc2c(c[n+](C)c3c4cc5c(cc4ccc23)OCO5)c1OC.[Cl-]` [CHELERYTHRINE CHLORIDE] yielded a T/C (P388 [9]) of 111%, an MSD (Mus musculus [10]) of 10 days and an IC50 (HeLa) of 1.24 µg/mL. It also gave a T/C (P388 [11]) of 12%, a T/C (P388 [12]) of 111% and an MSD (Mus musculus [13]) of 10 days. For the same compound, the MSD (Mus musculus [14]) was 1.1 days.

`COc1c(O)ccc2c1c[n+](C)c1c3cc4c(cc3ccc21)OCO4.[Cl-]` [FAGARIDINE HYDROCHLORIDE] gave an IC50 (HeLa) of 3.99 µg/mL.

`COc1cc2c(ccc3c4cc(OC)c(OC)cc4c[n+](C)c23)cc1O.[Cl-]` [FAGARONINE] gave a T/C (P388 [2]) of 102%, an MSD (Mus musculus [3]) of 9.5 days and an IC50 (HeLa) of 0.39 µg/mL. It also gave a T/C (P388 [11]) of 102%, an MSD (Mus musculus [4]) of 1.3 days and a T/C (P388 [8]) of 14%. The MSD (Mus musculus [14]) was 9.5 days.

For `COc1cc2c[n+](C)c3c4cc5c(cc4ccc3c2cc1OC)OCO5.[Cl-]` [NITIDINE CHLORIDE], the T/C (P388 [2]) was 102%, the MSD (Mus musculus [3]) was 9.5 days and the IC50 (HeLa) was 0.05 µg/mL. It also gave a T/C (P388 [11]) of 108%, an MSD (Mus musculus [4]) of 4.3 days and a T/C (P388 [8]) of 46%. For the same compound, the MSD (Mus musculus [14]) was 10 days.

`C[n+]1cc2c3c(ccc2c2ccc4cc5c(cc4c21)OCO5)OCO3.[Cl-]` [SANGUINARIUM CHLORIDE] showed a T/C (P388 [2]) of 12%, an MSD (Mus musculus [3]) of 1.1 days and an IC50 (HeLa) of 0.16 µg/mL. The T/C (P388 [11]) was 25%, the T/C (P388 [12]) was 102% and the MSD (Mus musculus [13]) was 9.5 days. The MSD (Mus musculus [14]) was 2.3 days.
